TNAP inh hi DEA: human TNAP enzyme inhibitors, primary screen, biochemical, luminescent, high phosphate acceptor level, uHTS; 200,000 tested, 0.03% active; inhibition, % at 20 µM; AID 1135, 2008; purified TNAP, CDP-star luminescence, 1 M DEA;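 active means over 50% inhibition of tissue-nonspecific alkaline phosphatase at 20 µM in the single-dose screen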;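 further: plate controls were DMSO wells for no effect and EDTA-quenched wells as full inhibition for full effect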
Target sequence (P05186 whole entry, looked up): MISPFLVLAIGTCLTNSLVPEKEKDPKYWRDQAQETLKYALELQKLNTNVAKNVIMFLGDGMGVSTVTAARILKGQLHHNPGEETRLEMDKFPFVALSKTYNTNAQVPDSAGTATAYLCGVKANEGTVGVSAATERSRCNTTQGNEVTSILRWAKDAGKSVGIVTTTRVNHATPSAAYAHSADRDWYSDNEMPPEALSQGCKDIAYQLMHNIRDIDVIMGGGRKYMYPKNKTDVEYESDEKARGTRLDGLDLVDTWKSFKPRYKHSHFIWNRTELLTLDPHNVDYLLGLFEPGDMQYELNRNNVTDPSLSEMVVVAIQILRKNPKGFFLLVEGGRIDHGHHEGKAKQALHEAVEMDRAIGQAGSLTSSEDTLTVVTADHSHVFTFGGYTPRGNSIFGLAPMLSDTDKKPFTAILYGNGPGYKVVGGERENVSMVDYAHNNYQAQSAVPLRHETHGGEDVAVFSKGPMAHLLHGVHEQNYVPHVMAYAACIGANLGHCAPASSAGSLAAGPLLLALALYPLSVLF
TNAP inh noacc: human TNAP enzyme inhibitors, primary screen, biochemical, luminescent, no phosphate acceptor, uHTS; AID 1012, 2008; inhibition, % at 20 µM; 200,000 tested, 0.26% active; Alkaline phosphatase, tissue-nonspecific isozyme (Homo sapiens), P05186; purified TNAP, CDP-star luminescence, 30 min;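 active means tissue-nonspecific alkaline phosphatase inhibition above about 50% at 20 µM in the single-dose screen, limit read from the data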;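 further: 0% = DMSO negative control and 100% = EDTA positive control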
PMI act satM6P: human PMI activators, high substrate, primary screen, biochemical, fluorescence intensity, near-saturating mannose 6-phosphate. coupled PMI enzyme assay, resazurin fluorescence, 20 min; hits give high values; 1 = untreated enzyme, 0 = substrate-free blank. 190,000 tested, 0.34% active. AID 1216, 2008. Mannose-6-phosphate isomerase (Homo sapiens), P34949. activation factor at 20 µM;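 active means activation factor of 2 or more at 20 µM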
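assay system = human phosphomannose isomerase with PGI, G6PDH, diaphorase coupling enzymes | quantity = 15 ng/mL PMI | incubation = enzyme reaction with compound 20 min at room temperature | medium = HEPES pH 7.4 buffer with MgCl2 and Tween-20 | compound dosing = one concentration, 20 µM, in 1% DMSO | measured by = Diaphorase-driven resazurin-to-resorufin fluorescence, excitation 544, emission 590 nm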
TNAP act hiacc: TNAP activators at high phosphate acceptor level, primary screen, biochemical, luminescence, uHTS; Alkaline phosphatase, tissue-nonspecific isozyme (Homo sapiens), P05186; purified TNAP, CDP-star luminescence, 1 M DEA, 30 min; hits give high values; 0 = EDTA background, 1 = DMSO-only activity; activation factor at 20 µM; 200,000 tested, under 10 active; AID 1136, 2008;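 active means activation factor at least 2 at 20 µM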
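Dosing: 20 µM single point. System: human TNAP. Amount: TNAP 1/800 final. Incubation: 30 min, room temperature. Read-out: TNAP activation factor scaled between EDTA and DMSO control wells. Signal: luminescence from CDP-star hydrolysis. Medium: 1 M DEA, pH 9.8, Mg2+, Zn2+. Control set: EDTA negative control, DMSO positive control.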
PMI activator: activators of human PMI, primary screen, biochemical, fluorescence intensity, near-Km mannose 6-phosphate; AID 1214, 2008; 190,000 tested, 0.005% active; activation factor at 20 µM; Mannose-6-phosphate isomerase (Homo sapiens), P34949; purified human PMI, coupled resazurin fluorescence, 20 min; hits give high values; 1 = vehicle control, 0 substrate-free wells;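 active means activation factor of 2 or more at 20 µM, relative to plate controls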
* marks the source's active call; other numbers are inactive results. This is a sample that favours compounds with a hit; in the whole collection about 0.6% have one here.

`COC(=O)CC1c2cc(OC)c(OC)cc2CC(=O)c2cc(OC)c(OC)cc21` (stereo unspecified) gave TNAP inh hi DEA 0.5, TNAP inh noacc -6.7, PMI act satM6P 2*, TNAP act hiacc 1 and PMI activator 1.5.
CCc1cccc(N(C(=O)c2csnn2)C(C(=O)NC(C)(C)C)c2ccccn2)c1 (stereo unspecified) was read as TNAP inh hi DEA -8.8, TNAP inh noacc -9.4 and TNAP act hiacc 1.1.
For O=C1NN(c2ccc(Cl)cc2)C(=O)/C1=C\c1ccc(-c2cccc(C(=O)O)c2)o1 the results were TNAP inh hi DEA 19.6, TNAP inh noacc 13.1, PMI act satM6P 1.1, TNAP act hiacc 0.8 and PMI activator 1.2.
`Cc1sc2nc3ccc(N4CCCC4)nn3c(=O)c2c1C` gave TNAP inh hi DEA 1.4, TNAP inh noacc -11.3, PMI act satM6P 2.2*, TNAP act hiacc 1 and PMI activator 1.6.
Screening Cc1nn(C)c(C)c1CNC(=O)Nc1cccc(Cl)c1C returned TNAP inh hi DEA 0.9, TNAP inh noacc -6.2, PMI act satM6P 1, TNAP act hiacc 1 and PMI activator 1.
COc1cc(CC(=O)Nc2ccccc2N2CCCCC2)cc(OC)c1OC was read as TNAP inh hi DEA 1.5, TNAP inh noacc -0.1, PMI act satM6P 0.9, TNAP act hiacc 1 and PMI activator 1.
Screening Cc1nc(-c2ccccc2)sc1C(=O)NN returned TNAP inh hi DEA -2.5, TNAP inh noacc -1.1, PMI act satM6P 1.1, TNAP act hiacc 1 and PMI activator 1.2.
For CC(C)CSc1n[nH]c(N)n1 the results were TNAP inh hi DEA -0.9, TNAP inh noacc 50.0*, PMI act satM6P 1.1, TNAP act hiacc 1 and PMI activator 1.1.
For CCN(CC)c1ccc(/C=C2\CCC(/C=C(\C#N)C(=O)Nc3ccccc3F)=C2N2CCOCC2)cc1 the results were TNAP inh hi DEA 46.6, TNAP inh noacc 52.9*, PMI act satM6P 0.6, TNAP act hiacc 0.5 and PMI activator 0.7.
For Cc1nn(-c2ccccc2)c(C)c1/C=N/NC(=O)c1cc(-c2cccs2)[nH]n1 the results were TNAP inh hi DEA 11.6, TNAP inh noacc 83.5*, PMI act satM6P 1, TNAP act hiacc 0.9 and PMI activator 0.9.
COC(=O)c1cc(-c2ccccc2)n[nH]1 was read as TNAP inh hi DEA 2.1, TNAP inh noacc 92.1*, PMI act satM6P 0.9, TNAP act hiacc 1 and PMI activator 0.9.
`COCCCNC(=S)NCCCNc1nc2cc(C)cc(C)c2cc1C#N` gave TNAP inh hi DEA -7.1, TNAP inh noacc -13.8, PMI act satM6P 2.5*, TNAP act hiacc 1.1 and PMI activator 1.6.
CCc1ccc(OCC(=O)Nc2ncn[nH]2)cc1 was read as TNAP inh hi DEA -2.7, TNAP inh noacc -129.9, PMI act satM6P 1, TNAP act hiacc 1 and PMI activator 0.9.
Screening CN(C)/C=C/c1oc2ccc(O)cc2c1[N+](=O)[O-] returned TNAP inh hi DEA 51.6*, TNAP inh noacc 47.6, PMI act satM6P 0.7, TNAP act hiacc 0.5 and PMI activator 0.9.
For O=C(CN1C(=O)C2C3C=CC(C3)C2C1=O)NCCN1CCCc2ccccc21 (stereo unspecified) the results were TNAP inh hi DEA -2.1, TNAP inh noacc -15.5, PMI act satM6P 2.1*, TNAP act hiacc 1 and PMI activator 1.7.
Screening COc1ccc(C)cc1NC(=S)NNC(=O)c1c(Br)cnn1C returned TNAP inh hi DEA -5.5, TNAP inh noacc -139.6, PMI act satM6P 1.1, TNAP act hiacc 1.1 and PMI activator 1.
`COc1cc(/C=N/NC(=O)c2cc(C34CC5CC(CC(C5)C3)C4)[nH]n2)ccc1O` gave TNAP inh hi DEA -0.9, TNAP inh noacc 54.4*, PMI act satM6P 0.8, TNAP act hiacc 1 and PMI activator 0.8.
Screening COc1cc(C(c2c(C)[nH][nH]c2=O)c2c(C)[nH][nH]c2=O)ccc1OS(=O)(=O)c1ccc(C)cc1 returned TNAP inh hi DEA 50.8*, TNAP inh noacc 12.4, PMI act satM6P 0.9, TNAP act hiacc 0.5 and PMI activator 0.9.
`O=C(/C=C/c1ccccc1[N+](=O)[O-])NCc1ccc(Cl)cc1` gave TNAP inh hi DEA -1.8, TNAP inh noacc -4.4, PMI act satM6P 1, TNAP act hiacc 1 and PMI activator 1.1.
c1ccc(-n2ncc3c2ncn2cnnc32)cc1 was read as TNAP inh hi DEA 9.4, TNAP inh noacc 75.6*, PMI act satM6P 1, TNAP act hiacc 0.9 and PMI activator 1.
For O=C(NNC(=O)c1ccc2ccccc2c1O)c1ccccc1Cl the results were TNAP inh hi DEA 0.4, TNAP inh noacc 65.2*, PMI act satM6P 1, TNAP act hiacc 1 and PMI activator 0.9.
For CC(=O)c1ccc(N2CCN(C(=S)NCCCN(C)C)CC2)cc1 the results were TNAP inh hi DEA -5.3, TNAP inh noacc -8.7, PMI act satM6P 0.9, TNAP act hiacc 1.1 and PMI activator 0.9.
CCOC(=O)C1(C)/C(=N/Nc2ccc(Cl)cc2)C(=O)C(=O)N1c1ccccc1 (stereo unspecified) was read as TNAP inh hi DEA 11.6, TNAP inh noacc 16.6, PMI act satM6P 2.2*, TNAP act hiacc 0.9 and PMI activator 1.6.
Cn1c(=O)c2c(nc(CN3CCc4ccccc4C3)n2CCCO)n(C)c1=O was read as TNAP inh hi DEA -0.1, TNAP inh noacc -12.7, PMI act satM6P 2.2*, TNAP act hiacc 1 and PMI activator 1.8.
Cc1ccc(S(=O)(=O)c2ccc(NN)cc2)cc1 was read as TNAP inh hi DEA -4.4, TNAP inh noacc -7.6, PMI act satM6P 2.5*, TNAP act hiacc 1 and PMI activator 1.8.
Screening CC(=O)NNc1ncnc2c1cnn2-c1ccc(C)c(C)c1 returned TNAP inh hi DEA 1.6, TNAP inh noacc -190.2, PMI act satM6P 1, TNAP act hiacc 1 and PMI activator 1.
`Cc1cc2oc(=O)cc(CN3CCOCC3)c2cc1C` gave TNAP inh hi DEA -0.2, TNAP inh noacc -4.1, PMI act satM6P 1, TNAP act hiacc 1 and PMI activator 1.
COCC(=O)n1nc(-c2ccccc2)nc1NCc1cccs1 was read as TNAP inh hi DEA 14.8, TNAP inh noacc 54.3*, PMI act satM6P 1, TNAP act hiacc 0.9 and PMI activator 1.

Screening results from PubChem BioAssay.
